A selection: hits, their analogues and other compounds. The true share with any hit is near 1.5%.
CCR6 antag: antagonists of human CCR6 receptor; CHO-K1 CCR6 PathHunter beta-arrestin, luminescence, CCL20-stimulated; inhibition, % at 20 µM; hit rate 0.49% among 340,000; AID 493098;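 active = compounds whose inhibition of the agonist-driven luminescence signal at 20 µM reaches about 50%, limit read from the data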;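 also: cells stimulated with CCL20 at 14 nM final; plate controls were DMSO with CCL20 for no effect and DMSO without agonist for full effect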
Target sequence (P51684 whole entry, looked up): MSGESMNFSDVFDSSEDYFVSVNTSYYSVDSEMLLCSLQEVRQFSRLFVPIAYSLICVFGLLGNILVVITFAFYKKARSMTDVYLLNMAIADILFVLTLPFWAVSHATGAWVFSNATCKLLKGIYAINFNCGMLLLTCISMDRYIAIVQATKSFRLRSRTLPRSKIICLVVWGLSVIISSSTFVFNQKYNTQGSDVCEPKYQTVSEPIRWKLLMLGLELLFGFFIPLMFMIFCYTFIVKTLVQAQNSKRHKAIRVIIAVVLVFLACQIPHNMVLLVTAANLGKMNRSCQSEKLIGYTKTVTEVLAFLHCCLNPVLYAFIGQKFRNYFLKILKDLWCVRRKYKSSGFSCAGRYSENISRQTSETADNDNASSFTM
APJ antag: blocks the human apelin receptor APJ; inhibition, % at 20 µM; P35414; hit rate 0.32% among 330,000; CHO-K1 APJ beta-arrestin complementation, luminescence;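 active = inhibition above about 40% at 20 µM, limit read from the data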;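 also: cells challenged with 10 nM apelin-13 agonist together with compound; plate controls were apelin-13 plus DMSO wells for no effect and DMSO wells lacking apelin-13 for full effect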
EBI2 block: antagonists of human EBI2 receptor | EBI2 beta-arrestin recruitment, luminescence, 7a,25-OHC stimulated | hit rate 0.81% among 360,000 | P32249 | inhibition, % at 5 µM | AID 651636; in the data active = inhibition above about 38%;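 also: enzyme fragment complementation signal reports receptor beta-arrestin coupling in cells; 0% = agonist plus DMSO wells and 100% = wells without agonist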
CXCR6 block: inhibitors of human CXCR6 receptor. CHO-K1 PathHunter CXCR6 beta-arrestin, luminescence. inhibition, % at 20 µM. hit rate 0.36% among 360,000; in the data active = inhibition above about 34%, passing the limit was not always enough;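 also: antagonist mode with CXCL16 agonist at 10 nM final; 0% = 10 nM CXCL16 with DMSO and 100% = unstimulated wells without agonist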
Target sequence (O00574 whole entry, looked up): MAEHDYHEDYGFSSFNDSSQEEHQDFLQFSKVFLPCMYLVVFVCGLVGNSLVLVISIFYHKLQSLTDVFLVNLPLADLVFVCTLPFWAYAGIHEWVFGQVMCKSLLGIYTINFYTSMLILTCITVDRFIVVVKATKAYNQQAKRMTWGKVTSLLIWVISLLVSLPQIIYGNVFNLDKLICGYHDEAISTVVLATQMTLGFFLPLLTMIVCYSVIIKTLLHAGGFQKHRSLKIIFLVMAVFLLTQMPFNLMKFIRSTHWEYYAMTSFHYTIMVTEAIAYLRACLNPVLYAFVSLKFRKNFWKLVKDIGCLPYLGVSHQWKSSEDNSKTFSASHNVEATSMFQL
APJ agonist: agonists of human APJ apelin receptor; P35414; CHO-K1 APJ PathHunter beta-arrestin, luminescence; 0% DMSO wells, 100% apelin; activation, % at 20 µM; hit rate 0.11% among 330,000; AID 2520;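 active = activation more than six SD over the plate average, tested at 20 µM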;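 also: 0% = DMSO alone and 100% = apelin-13 at 10 nM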
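Test system – PathHunter CHO-K1 APJ (AGTRL-1) beta-arrestin reporter cells · Input – 1000 cells/well · Compound – single test compound dose, 20 µM final, 1% DMSO · Times – compound stimulation 90 min at 25 °C, detection 60 min · Technique – beta-gal luminescence · Read-out basis – APJ–arrestin association signal · Control set – negative DMSO alone, positive Apelin-13 at 10 nM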
CXCR6 antag conf: CXCR6 antagonism confirmation, single concentration | hit rate 65% among 700 | CHO-K1 CXCR6 PathHunter beta-arrestin, luminescence | shares compounds with CXCR6 block | inhibition, % at 20 µM;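 active = mean inhibition over four retests above 40%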;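 also: receptor stimulated with 10 nM CXCL16 agonist; beta-galactosidase fragment complementation upon beta-arrestin recruitment to receptor; plate controls were CXCL16 plus DMSO for no effect and DMSO without CXCL16 for full effect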
The depositor's hits bear a star; nt = no result shown.

SMILES | CCR6 antag | APJ antag | EBI2 block | CXCR6 block | APJ agonist | CXCR6 antag conf
CCc1nc2c(OCCC3CCCCC3)cccn2c1N(C)C(=O)c1ccc(OC)cc1 | nt | nt | 21.7 | 44.9* | nt | 5.6
O=C(COc1ccc(Br)cc1Cl)NC(=S)N1CCc2ccccc21 | 44.2 | 11.8 | 4.0 | 56.9* | -4.1 | 53.4*
CC1=C(CC/C(C)=N/NC(N)=S)C(C)(C)CCC1 | 19.0 | 21.8 | 28.9 | 45.7* | -4.0 | 14.7
Cc1[nH]c2c(Cl)cccc2c(=O)c1CN1CCCCCC1 | 6.5 | -7.1 | -3.1 | 2.7 | -3.3 | nt
CCCOc1ccc(/C=C2\SC(=S)N(CC3CCCO3)C2=O)cc1 (configuration not stated) | 12.3 | -7.8 | 15.0 | 6.6 | 1.0 | nt
O=C(c1ccccc1F)n1c2c(c3ccccc31)CCCC2 | 18.2 | -6.2 | 5.7 | -2.7 | -2.6 | nt
COc1ccc(CCNC(=O)/C=C/c2ccc(C)cc2)cc1OC | -13.0 | 7.4 | 33.9 | -1.5 | -4.2 | nt
N#Cc1cc(-c2ccccc2)cn(Cc2c(Cl)cccc2Cl)c1=O | 0.9 | 1.3 | 35.6 | 2.3 | -2.6 | nt
Cc1ccc(-c2cc(C(=O)N3CCCc4ccccc43)c3ccccc3n2)cc1 | 14.4 | -4.3 | 10.3 | 2.1 | -6.5 | nt
Cc1ccc(S(=O)(=O)NCC(=O)OCC(=O)c2ccc(S(=O)(=O)N3CCCCC3)cc2)cc1C | 71.6* | nt | 15.1 | 55.7* | nt | 33.2
OC[C@H]1O[C@H](OC[C@H]2OC(O)[C@H](O)[C@@H](O)[C@@H]2O)[C@H](O)[C@@H](O)[C@@H]1O (some centres not stated) | -4.0 | -7.2 | -2.0 | -0.6 | -2.5 | nt
Cc1cc(NC(=O)Nc2ccccc2F)ccc1Br | 4.4 | 15.3 | -4.6 | -14.7 | 1.8 | nt
CSCCC(NC(=O)c1ccc(Cl)cc1Cl)C(=O)NNC(=O)c1ccncc1 (configuration not stated) | -0.9 | 7.6 | 8.6 | 5.9 | -2.2 | nt
Oc1c(Br)cc(Br)cc1C=NCc1ccccc1 | 20.6 | 6.0 | 2.7 | 40.6* | -4.1 | 51.1*
C=C1CCN([C@@H](Cc2ccccc2)C(=O)NCCC(C)C)S(=O)(=O)c2ccccc21 | 24.3 | -33.9 | 28.0 | 41.4* | -2.0 | 42.0*
O=C1C(=C(c2ccccc2)N2CCOCC2)Cc2ccccc21 | nt | nt | 23.9 | 69.8* | nt | 78.0*
CNC(=O)c1nnsc1S(=O)c1ccc(Cl)cc1 (configuration not stated) | 99.3* | 26.9 | 6.8 | 96.1* | -3.7 | 97.2*
CC1(C)CC(NS(=O)(=O)c2ccc(S(N)(=O)=O)cc2)CC(C)(C)N1 | nt | -12.9 | 10.1 | -1.3 | -3.2 | nt
COc1ccc(-n2c(O)c(/C=N/NS(=O)(=O)c3ccc(C)cc3)c3ccccc3c2=O)cc1OC | 15.8 | -15.8 | -7.9 | -4.2 | -0.1 | nt
Cc1ccccc1N1CC(=O)N(c2ccccc2C)CC1=O | 1.2 | -3.9 | -2.6 | 7.2 | -0.6 | nt
O=C(c1ccco1)N1CCN(Cc2cn[nH]c2-c2ccc(F)cc2F)CC1 | 5.5 | 11.7 | -3.5 | 56.7* | 3.1 | 11.5
COc1cccc(-n2nc(C#N)c(Cl)cc2=O)c1 | 36.4 | 49.5* | 46.6* | 49.6* | -3.2 | 50.7*
CCN(CC(=O)NC(C)(C)C)C(=O)COc1c(Cl)cc(Cl)c2ccc(C)nc12 | nt | 6.0 | -15.9 | 32.8* | -2.8 | 36.7
CC(=O)Nc1ccc(S(=O)(=O)NCC(=O)N2CCN(S(=O)(=O)c3cccs3)CC2)cc1 | 6.3 | -4.9 | -20.5 | -10.4 | 1.4 | nt
COc1ccc(OC)c(CNC(=O)c2nn(C)c3c2CS(=O)(=O)c2ccccc2-3)c1 | 1.3 | 1.6 | -1.8 | 7.5 | -1.2 | nt
SMILES | CCR6 antag | APJ antag | EBI2 block | CXCR6 block | APJ agonist | CXCR6 antag conf
O=C(NCc1cccnc1)/C(=C/c1ccc(-c2cccc(C(F)(F)F)c2)o1)NC(=O)c1ccccc1 | -4.0 | -2.4 | -10.1 | -3.7 | -0.4 | nt
O=C1C=C(c2ccc(-c3ccccc3)cc2)C[C@@H](c2ccc(F)cc2)C1 | 11.4 | 2.3 | 24.5 | 3.7 | -3.4 | nt
CCCCn1c(Nc2ccccc2)nc2ccccc21 | 1.6 | 12.7 | -8.7 | -4.2 | -0.3 | nt
CCOC(=O)C1=C(c2ccccc2)NC(N)=NC1c1ccc(OCc2ccc(C(=O)OC)cc2)cc1 (configuration not stated) | 42.6 | 3.2 | 1.1 | 34.6* | -0.6 | 22.6
Cc1cc(OCC(=O)OC(C)C(=O)NC2CC2)c(C(C)C)cc1Cl (configuration not stated) | nt | nt | 7.4 | -11.5 | nt | nt
Cc1cc(C)n(C(C[N+](=O)[O-])c2ccc(Cl)cc2)n1 (configuration not stated) | 19.9 | -1.4 | -8.0 | 44.5* | 4.2 | 19.1
Cc1ccc(CNC(=O)[C@H](C)NC(=O)C2CCN(C(=O)[C@@H]3CCCN3C(=O)OC(C)(C)C)CC2)cc1 | -11.0 | -2.4 | -3.3 | -4.9 | -2.2 | nt
c1ccc(-c2nc(N3CCN(c4ccccc4)CC3)nc(-n3ccnc3)n2)cc1 | 28.3 | 19.9 | 38.3 | 17.0 | -2.1 | nt
CCCCNC(=O)C1c2ccccc2OCC(=O)N1Cc1ccccc1 (configuration not stated) | nt | nt | -6.9 | 5.2 | nt | nt
COc1cc(C(=O)NC2CC3CCCC(C2)N3CC(=O)Nc2ccccc2)cc(OC)c1OC (configuration not stated) | 3.9 | 6.1 | 2.8 | 61.9* | -4.0 | 68.6*
S=c1nc(-c2ccccc2)[nH]c2ccc(Br)cc12 | 29.7 | 25.5 | 2.3 | 42.2* | -2.4 | 9.4
Cc1ccc(-c2cc(C(=O)Nc3ccccc3C(N)=O)c3ccccc3n2)o1 | 18.3 | 27.7 | 11.0 | 46.6* | -5.2 | 1.2
CCC1=NN(C(=O)c2cccc([N+](=O)[O-])c2)C(O)(c2ccc(C)cc2)C1 (configuration not stated) | 66.4* | 36.7 | 2.3 | 48.4* | -4.6 | 13.0
C=C(C)c1cccc(C(C)(C)NC(=O)NC(c2ccccc2)c2ccc(OC)cc2)c1 (configuration not stated) | 13.3 | 0.6 | -0.1 | 45.4* | -4.1 | 13.0
Cc1ccc(/C(O)=C/C(=O)C(=O)NC23CC4CC(CC(C4)C2)C3)cc1 | 69.9* | 28.4 | -3.8 | 53.4* | -16.0 | 38.5
COc1ccc(CN(Cc2cccnc2)S(=O)(=O)c2ccc(-n3cnnn3)c(OC)c2)cc1 | 2.6 | 11.7 | 4.3 | -4.7 | -4.2 | nt
COc1ccc(OC)c(CN2CCN(C(=O)c3cc4ccccc4cc3O)CC2)c1 | 0.3 | -3.1 | 29.7 | -7.5 | 3.0 | nt
CCc1nc2ccc(C(=O)Nc3cccc(OC)c3)cn2c1N(CC)Cc1cccc(Br)c1 | nt | nt | 12.6 | 12.8 | nt | nt
COc1cc(S(=O)(=O)NC2CCCC2)c(OC)cc1Cl | 9.4 | 7.4 | -10.4 | 46.2* | -1.5 | 5.0
CCN(c1ccccc1)S(=O)(=O)c1ccc(NC(=O)c2nc(S(C)(=O)=O)ncc2Cl)cc1 | 96.4* | 20.3 | 8.8 | 81.3* | 9.4 | 68.3*
COc1ccc(/C=N/Nc2ccccc2)cc1Cn1nc(C)c([N+](=O)[O-])c1C | 36.5 | 7.9 | 13.3 | 51.3* | -4.0 | 12.6
O=C1C=CC(=O)N1CCCCCCCCCCN1C(=O)C=CC1=O | 110.5* | nt | 25.7 | 86.7* | nt | 50.6*

Compound activity from PubChem.
